Results published in PubChem BioAssay.
Active and inactive are the calls of the source.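 Rule for the calls, unless noted: active = NADPH fluorescence slope more negative than the mean of all samples by about 3 SD, 99.7% confidence; inactive = the rest.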

Molecular target: Voltage-gated potassium channel subunit beta-2 (Rattus norvegicus) (UniProt P62483)
Experiment: KvBeta positive modulators, primary screen, biochemical, NADPH fluorescence (AID 623);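 note: fluorescence intensity change per second fitted from 20 to 320 s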
Details: Recombinant KvBeta, NADPH fluorescence decrease slope, 10 min; at 10 µM; stronger effect = lower value

Voltage-gated potassium channel subunit beta-2 (Rattus norvegicus), sequence (P62483 whole entry, looked up): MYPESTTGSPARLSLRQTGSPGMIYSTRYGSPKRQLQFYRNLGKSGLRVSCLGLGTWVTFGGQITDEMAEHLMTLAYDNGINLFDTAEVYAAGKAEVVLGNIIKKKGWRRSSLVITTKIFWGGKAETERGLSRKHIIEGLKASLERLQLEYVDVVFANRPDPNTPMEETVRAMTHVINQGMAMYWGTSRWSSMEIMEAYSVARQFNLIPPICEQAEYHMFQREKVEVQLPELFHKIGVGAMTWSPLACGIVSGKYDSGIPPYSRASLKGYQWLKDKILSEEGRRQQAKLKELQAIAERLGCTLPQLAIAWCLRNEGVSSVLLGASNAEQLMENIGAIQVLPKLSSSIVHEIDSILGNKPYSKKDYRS

NADPH fluorescence slope, inactive:
CCCn1c2c(c(O)c(C(=O)Nc3ccc(C)cn3)c1=O)CCCC2 -6e-05
CCCC1(C(=O)OCC)NC(c2ccc(N(C)C)cc2)C2C(=O)N(c3ccccc3)C(=O)C21 (stereo not given) -6.2e-05
COc1cc(C2C(C(=O)c3ccc(C)o3)=C(O)C(=O)N2c2cc(C)on2)cc(Br)c1O (stereo not given) -3e-05
CCCCc1cc(=O)oc2c(CN3CCCC3)c(O)c(Cl)cc12 0
Cc1ccccc1-c1nc(CN2CCC(C(=O)NCc3cccnc3)CC2)c(C)o1 -0.000229
O=C(Nc1ccc(Cc2ccncc2)cc1)C1CC1 2.8e-05
Nc1cc(C(=O)O)ccc1Nc1ccc(F)c(F)c1 0.000103
CSc1nc2c(ccc3ccccc32)o1 -1.5e-05
CCCCSc1nc2c(cnn2-c2ccc(Cl)cc2)c(=O)[nH]1 -9.3e-05
CC(NO)C(C)(C)NO (stereo not given) 9e-05
CCCCOc1ccc(C(=O)Nc2ccc(N3CCN(C(=O)C(C)C)CC3)cc2)cc1 -1.7e-05
O=c1[nH]c2ccccc2nc1NCCN1CCOCC1 -6.2e-05
CCOC(=O)c1ccccc1NC(=O)COC(=O)C1=COCCO1 -3.3e-05
COCCCNC(=O)C(Cc1ccccc1)NS(=O)(=O)c1ccc2c(c1)c(=O)n(C)c(=O)n2C (stereo not given) -8e-06
Cc1nc2cc(CO)ccc2n1C -3.5e-05
NCC(O)COc1ccc2c(c1)OCO2 (stereo not given) -0.000108
Nc1nc2sc3c(c2c(=O)s1)CCCC3 -0.0002
COc1cccc(OC)c1C(=O)N1CCN(S(=O)(=O)c2ccccc2)CC1 -6.4e-05
COc1ccc(C(NC(=O)c2ccco2)c2ccc(OC)c(OC)c2)cc1 (stereo not given) -6.7e-05
O=C(O)C1CC(=O)N(c2ccc(OCc3ccccc3Cl)cc2)C1 (stereo not given) 4e-05
O=C(CCSc1nnc(-c2ccncc2)o1)Nc1ccccc1 -6.6e-05
CCNS(=O)(=O)c1c(C)cc(N2CCCC2=O)cc1C 9.1e-05
CN(C)C(CNc1nnnn1-c1ccccc1)c1ccco1 (stereo not given) 4.2e-06
Cn1c(-c2ccccc2)c(CCO)c2ccccc21 -3.6e-05
CCOC(=O)C1C(=O)NC(SCC(=O)Nc2nccs2)=C(C#N)C1c1ccccc1OCC (stereo not given) -3.1e-05
c1ccc2nc(-c3nc4ccccc4[nH]3)ccc2c1 -2.7e-05
COc1cc(-c2nc(S(=O)(=O)c3ccccc3)c(N3CCOCC3)o2)cc(OC)c1OC -0.000303
O=C(N1CCN(Cc2ccccc2)CC1)C12CC3CC(CC(C3)C1)C2 -4.6e-05
CC(=O)c1c(NCCc2ccccc2)cc(C)oc1=O -2.2e-05
O=C(NCCCN1CCN(CCCNC(=O)c2ccc(F)cc2)CC1)c1ccc(F)cc1 1.1e-05
C=CCn1c(SCc2cc(=O)n3ccsc3n2)nnc1C1CCCCC1 -1.8e-05
Oc1c(Cl)cc(Cl)c2c1NCCC2 -3e-05
CN(C)S(=O)(=O)c1ccc2c(c1)C(CC(=O)O)OC2=O (stereo not given) 0.000172
COc1cc(OC)cc(-n2nnnc2SCC(=O)N2CCCC2)c1 1.7e-05
CCC(=O)N1CCc2cc(Br)cc(S(=O)(=O)C3(C(=O)OC)CC3)c21 -3.7e-05
COC(=O)C(C)Sc1nc2c(c(=O)n(C)c(=O)n2C)n1Cc1cccc(C)c1 (stereo not given) -3.9e-05
Cn1c(SCc2ccc3c(c2)OCO3)nnc1-c1ccccc1 4.8e-05
Cc1nn(-c2ccc(F)cc2)c(C)c1NS(=O)(=O)c1ccc(Cl)cc1 -4.6e-05
CC1(C)OC(=O)C(=CNc2ccccc2)C(=O)O1 -1.8e-06
CCCCCn1c(CN(C)Cc2ccccc2)nc2c1c(=O)n(C)c(=O)n2C -9.4e-05

Molecular target: Muscarinic acetylcholine receptor M4 (Homo sapiens) (UniProt P08173)
Sequence (P08173 whole entry, looked up): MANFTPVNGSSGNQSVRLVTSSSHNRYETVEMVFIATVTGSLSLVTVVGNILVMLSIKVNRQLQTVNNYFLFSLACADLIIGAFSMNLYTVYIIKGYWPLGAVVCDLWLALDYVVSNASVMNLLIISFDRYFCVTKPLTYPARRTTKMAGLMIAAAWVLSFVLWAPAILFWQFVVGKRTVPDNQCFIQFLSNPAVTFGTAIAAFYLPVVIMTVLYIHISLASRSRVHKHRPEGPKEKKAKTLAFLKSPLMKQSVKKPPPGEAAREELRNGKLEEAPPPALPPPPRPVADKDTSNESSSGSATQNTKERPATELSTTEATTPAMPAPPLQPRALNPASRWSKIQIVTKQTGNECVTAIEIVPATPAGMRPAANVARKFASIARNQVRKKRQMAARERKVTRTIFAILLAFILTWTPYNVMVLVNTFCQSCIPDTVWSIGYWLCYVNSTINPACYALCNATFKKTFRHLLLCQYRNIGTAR
Experiment: compounds altering M4/GIRK thallium flux, either direction, primary screen, M4 allosteric agonist project, cell-based, HEK293 M4/GIRK, BTC-AM (AID 625;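 active = fluorescence slope after compound addition differing from the mean of all tested samples at 99.7% confidence, mostly higher but some lower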;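 note: thallium influx through GIRK channels coupled to M4 in HEK293 cells with BTC-AM dye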)
Details: at 10 µM, actives lie on both sides
How it was run: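 System: HEK293 cells with M4 receptor and GIRK channels | Incubation: Cells overnight at 37 °C, BTC-AM loading 1 h, reads 2 min total | Technique: Kinetic BTC-AM fluorescence sampled at 1 Hz, 10 s pre-addition baseline | Measure: Post-addition slope, 15–24 s, of baseline-normalized fluorescence | Control set: Carbachol positive, DMSO negative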

Fluorescence slope, inactive:
CCCn1c2c(c(O)c(C(=O)Nc3ccc(C)cn3)c1=O)CCCC2 0.00777
CCCC1(C(=O)OCC)NC(c2ccc(N(C)C)cc2)C2C(=O)N(c3ccccc3)C(=O)C21 (stereo not given) 0.0068
COc1cc(C2C(C(=O)c3ccc(C)o3)=C(O)C(=O)N2c2cc(C)on2)cc(Br)c1O (stereo not given) 0.00505
CCCCc1cc(=O)oc2c(CN3CCCC3)c(O)c(Cl)cc12 0.00532
Cc1ccccc1-c1nc(CN2CCC(C(=O)NCc3cccnc3)CC2)c(C)o1 0.00551
O=C(Nc1ccc(Cc2ccncc2)cc1)C1CC1 0.00686
Nc1cc(C(=O)O)ccc1Nc1ccc(F)c(F)c1 0.00669
CSc1nc2c(ccc3ccccc32)o1 0.00656
CCCCSc1nc2c(cnn2-c2ccc(Cl)cc2)c(=O)[nH]1 0.00579
CC(NO)C(C)(C)NO (stereo not given) 0.00819
CCCCOc1ccc(C(=O)Nc2ccc(N3CCN(C(=O)C(C)C)CC3)cc2)cc1 0.0053
O=c1[nH]c2ccccc2nc1NCCN1CCOCC1 0.00364
CCOC(=O)c1ccccc1NC(=O)COC(=O)C1=COCCO1 0.00593
COCCCNC(=O)C(Cc1ccccc1)NS(=O)(=O)c1ccc2c(c1)c(=O)n(C)c(=O)n2C (stereo not given) 0.00611
Cc1nc2cc(CO)ccc2n1C 0.00622
NCC(O)COc1ccc2c(c1)OCO2 (stereo not given) 0.00335
Nc1nc2sc3c(c2c(=O)s1)CCCC3 0.00365
COc1cccc(OC)c1C(=O)N1CCN(S(=O)(=O)c2ccccc2)CC1 0.00446
COc1ccc(C(NC(=O)c2ccco2)c2ccc(OC)c(OC)c2)cc1 (stereo not given) 0.00496
O=C(O)C1CC(=O)N(c2ccc(OCc3ccccc3Cl)cc2)C1 (stereo not given) 0.0043
O=C(CCSc1nnc(-c2ccncc2)o1)Nc1ccccc1 0.0061
CCNS(=O)(=O)c1c(C)cc(N2CCCC2=O)cc1C 0.00655
CN(C)C(CNc1nnnn1-c1ccccc1)c1ccco1 (stereo not given) 0.00677
Cn1c(-c2ccccc2)c(CCO)c2ccccc21 0.00569
CCOC(=O)C1C(=O)NC(SCC(=O)Nc2nccs2)=C(C#N)C1c1ccccc1OCC (stereo not given) 0.00515
c1ccc2nc(-c3nc4ccccc4[nH]3)ccc2c1 0.00356
COc1cc(-c2nc(S(=O)(=O)c3ccccc3)c(N3CCOCC3)o2)cc(OC)c1OC 0.0029
O=C(N1CCN(Cc2ccccc2)CC1)C12CC3CC(CC(C3)C1)C2 0.00533
CC(=O)c1c(NCCc2ccccc2)cc(C)oc1=O 0.00739
O=C(NCCCN1CCN(CCCNC(=O)c2ccc(F)cc2)CC1)c1ccc(F)cc1 0.00616
C=CCn1c(SCc2cc(=O)n3ccsc3n2)nnc1C1CCCCC1 0.00775
Oc1c(Cl)cc(Cl)c2c1NCCC2 0.00523
CN(C)S(=O)(=O)c1ccc2c(c1)C(CC(=O)O)OC2=O (stereo not given) 0.00625
COc1cc(OC)cc(-n2nnnc2SCC(=O)N2CCCC2)c1 0.0053
CCC(=O)N1CCc2cc(Br)cc(S(=O)(=O)C3(C(=O)OC)CC3)c21 0.00618
COC(=O)C(C)Sc1nc2c(c(=O)n(C)c(=O)n2C)n1Cc1cccc(C)c1 (stereo not given) 0.00598
Cn1c(SCc2ccc3c(c2)OCO3)nnc1-c1ccccc1 0.00602
Cc1nn(-c2ccc(F)cc2)c(C)c1NS(=O)(=O)c1ccc(Cl)cc1 0.00631
CC1(C)OC(=O)C(=CNc2ccccc2)C(=O)O1 0.00548
CCCCCn1c(CN(C)Cc2ccccc2)nc2c1c(=O)n(C)c(=O)n2C 0.00453
